Experimental data taken from EPA's CvTdb concentration-time database.

Tests used:
rat [1] = test: concentration in blood after dosing; negative times count back from the end of exposure; settings: inhalation
human = test: concentration in blood after dosing; negative times count back from the end of exposure; settings: dosed: ethylbenzene, 33 ppm, inhalation, duration: 7 hr
Method in brief: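 Data points giving concentration or amount against time came from published in vivo toxicokinetic studies and from two structured collections. PubMed searching, classifier screening and manual review located the studies. Most points were digitised from plot screenshots using WebPlotDigitizer, the rest were copied from tables, and all keep their reported units.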

rat [2] = test: concentration in blood after dosing

ClC(Cl)(Cl)Cl [carbon tetrachloride]
concentration in blood [mg/L], rat [1], dosed: carbon tetrachloride, duration: 120 min
Settings	100 ppm	1000 ppm
0.1277 h	0.401	4.51
0.2902 h	0.401	–
0.305 h	–	4.27
0.4232 h	0.34	–
0.4675 h	–	4.51
0.6891 h	0.24	–
0.7039 h	–	4.75
0.9551 h	0.24	–
0.9698 h	–	3.67
1.457 h	0.24	–
1.472 h	–	2.64
1.96 h	–	2.86
1.975 h	0.14	–
2.462 h	0.14	1.02
2.965 h	0.14	1.06
3.954 h	0.0401	–
3.969 h	–	0.761
4.944 h	0.0401	–
4.974 h	–	0.701
5.979 h	0.02	–
5.993 h	–	0.441
7.013 h	–	0.22
7.988 h	–	0.22
8.993 h	–	0.24
9.983 h	–	0.16
194 s	–	6.31
247 s	0.501	5.19

rat [1], dosed: carbon tetrachloride, duration: 120 min, during exposure
Settings	concentration in blood [mg/L]
-179 s, 1000 ppm	11.2
-125 s, 100 ppm	0.681
-1.941 h, 1000 ppm	5.69
-1.867 h, 1000 ppm	7.11
-1.852 h, 100 ppm	0.441
-1.793 h, 100 ppm	0.601
-1.69 h, 100 ppm	0.741
-1.675 h, 1000 ppm	7.55
-1.527 h, 100 ppm	0.481
-1.498 h, 1000 ppm	6.17
-1.276 h, 1000 ppm	7.51
-1.261 h, 100 ppm	0.421
-1.054 h, 1000 ppm	6.93
-1.025 h, 100 ppm	0.561
-0.8032 h, 100 ppm	0.601
-0.7884 h, 1000 ppm	7.73
-0.5668 h, 1000 ppm	8.19
-0.5372 h, 100 ppm	0.461
-0.3008 h, 100 ppm	0.881
-0.2861 h, 1000 ppm	10

ClC(Cl)Cl [chloroform]
rat [1], dosed: chloroform, 100 ppm, duration: 360 min
Settings	concentration in blood [µg/g]
0.4971 h	0.55
2.006 h	0.151

rat [1], dosed: chloroform, 100 ppm, duration: 360 min, during exposure
Settings	concentration in blood [µg/g]
-31 s	1.02
-5.747 h	0.18
-5.503 h	1.05
-4.997 h	1.05
-3 h	1.25

CCc1ccccc1 [ethylbenzene]
human
Settings	concentration in blood [mg/L]
0.4921 h	0.254
0.9902 h	0.197

human, during exposure
Settings	concentration in blood [mg/L]
-1.491 h	0.518
-0.514 h	0.497

rat [2], dosed: ethylbenzene, 50 ppm, inhalation, duration: 4 hr
Settings	concentration in blood [µg/mL]
0.4948 h	0.531
0.9897 h	0.315
1.498 h	0.193
1.993 h	0.146
272 s	0.821

O=C[O-] [formate]
rat [2], dosed: methanol, 100 mg/kg, iv, male, CDF(F344)/CrlBR
Settings	concentration in blood [µg/mL]
0.1321 h	3.24
0.4419 h	3.23
0.9757 h	3.13
1.457 h	3.58
1.923 h	2.56
2.94 h	2.07
4.456 h	1.03
5.99 h	0.0739
7.984 h	1.33
119 s	0.74
